Measurements taken from paper PMC2233693 (The Journal of General Physiology, 2000).
Substitutions are numbered along the chain they refer to. Read-outs that look alike come from different tables or passages of the source.

How the values were obtained:
Format in all cases: biochemical
[1] = molecular target: T1, E340G mutant bovine olfactory CNG channel (Bos taurus, UniProt Q03041, E340G)
T1 sequence (Q03041 1-663 E340G): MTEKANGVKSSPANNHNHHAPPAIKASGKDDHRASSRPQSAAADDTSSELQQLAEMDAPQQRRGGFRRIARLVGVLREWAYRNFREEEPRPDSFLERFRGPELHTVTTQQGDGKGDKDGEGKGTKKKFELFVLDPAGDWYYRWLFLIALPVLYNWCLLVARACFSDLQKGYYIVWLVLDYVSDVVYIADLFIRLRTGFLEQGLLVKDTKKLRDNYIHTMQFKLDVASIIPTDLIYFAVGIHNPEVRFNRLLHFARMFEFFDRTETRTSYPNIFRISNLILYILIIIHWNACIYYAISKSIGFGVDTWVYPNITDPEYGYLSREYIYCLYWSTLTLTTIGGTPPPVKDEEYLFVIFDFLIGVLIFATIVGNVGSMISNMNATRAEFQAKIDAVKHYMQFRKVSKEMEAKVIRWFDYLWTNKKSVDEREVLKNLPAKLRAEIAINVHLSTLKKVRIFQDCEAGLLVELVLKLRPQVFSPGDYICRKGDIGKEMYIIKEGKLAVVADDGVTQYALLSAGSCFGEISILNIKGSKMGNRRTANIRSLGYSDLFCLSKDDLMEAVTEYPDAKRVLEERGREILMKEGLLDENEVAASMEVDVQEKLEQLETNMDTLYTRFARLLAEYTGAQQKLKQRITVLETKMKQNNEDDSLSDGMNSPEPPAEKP

[2] = molecular target: T2, E340N mutant bovine olfactory CNG channel (Bos taurus, UniProt Q03041, E340N)
T2 sequence (Q03041 1-663 E340N): T1 sequence (Q03041 1-663 E340G) with G340N

[3] = molecular target: T3, wild-type bovine olfactory CNG channel (α3 subunit) (Bos taurus, UniProt Q03041); test: Blockage of macroscopic current by external Ca2+ or Mg2+, outside-out patches; conditions: for Ki: mean ± SD
T3 sequence (Q03041 1-663): T1 sequence (Q03041 1-663 E340G) with G340E
Outline: (§1)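 Xenopus oocytes injected with wild-type or mutant channel mRNA; outside-out patches with 100 μM cGMP in the pipette. Bath: 110 mM NaCl, 2 mM EDTA, 10 mM HEPES, pH 7.4, plus Ca2+ (NTA-buffered) or Mg2+ (EDTA-buffered); unbuffered above 0.1 mM. Five 1-s ramps (−80 to +80 mV) averaged, leak subtracted. Current normalised to divalent-free current at the same voltage, Hill-fitted per patch; Ki and n given as mean ± SD.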

[4] = molecular target: T2, E340N mutant bovine olfactory CNG channel; test: as above; conditions: for Ki: mean ± SD
Outline: as §1

[5] = read-out: K 1/2,cG, −80 mV, single patch, Fig. 1 fit
[6] = −80 mV, single patch, Fig. 1 fit

Compound: [Ca+2] [Ca^2+]
- effect of external Ca2+ on K 1/2 for cAMP or cGMP ([1]; 1 mM Ca2+ in the patch pipette): did not significantly affect K 1/2
- effect of external Ca2+ on K 1/2 for cAMP or cGMP ([2]; 1 mM Ca2+ in the patch pipette): did not significantly affect K 1/2
- n, Hill coefficient of blockage ([3]; external Ca2+, +80 mV): 0.9 ± 0.1
- Ki ([3]; external Ca2+, +80 mV): 383 ± 145 µM
- n, Hill coefficient of blockage ([3]; external Ca2+, −80 mV): 1.3 ± 0.4
- Ki ([3]; external Ca2+, −80 mV): 47 ± 21 µM
- n, Hill coefficient of blockage ([4]; external Ca2+, +80 mV): 0.6 ± 0.2
- Ki ([4]; external Ca2+, +80 mV): 29000 ± 6000 µM
- n, Hill coefficient of blockage ([4]; external Ca2+, −80 mV): 0.6 ± 0.1
- Ki ([4]; external Ca2+, −80 mV): 6500 ± 4000 µM

Compound: [Mg+2] [Mg^2+]
- n, Hill coefficient of blockage ([3]; external Mg2+, +80 mV): 1.0 ± 0.1
- Ki ([3]; external Mg2+, +80 mV): 920 ± 640 µM
- n, Hill coefficient of blockage ([3]; external Mg2+, −80 mV): 1.2 ± 0.2
- Ki ([3]; external Mg2+, −80 mV): 70 ± 34 µM
- n, Hill coefficient of blockage ([4]; external Mg2+, +80 mV): 0.6 ± 0.1
- Ki ([4]; external Mg2+, +80 mV): 50000 ± 3600 µM
- n, Hill coefficient of blockage ([4]; external Mg2+, −80 mV): 0.6 ± 0.1
- Ki ([4]; external Mg2+, −80 mV): 17000 ± 7200 µM

Compound: Nc1nc2c(ncn2[C@@H]2O[C@@H]3COP(=O)(O)O[C@H]3[C@H]2O)c(=O)[nH]1 [cGMP]
- n(−80 mV), Hill coefficient ([1]; cGMP): 1.8 ± 0.4
- I(−80 mV)/I(+80 mV) ([1]; cGMP-gated current): 0.79 ± 0.09
- EC50 ([1]; read-out: K 1/2, cGMP, +80 mV): 13 ± 1.5 µM
- EC50 ([1]; read-out: K 1/2, cGMP, −80 mV): 15 ± 1.6 µM
- EC50 [1, 5]: 18.5 µM
- n cG [1, 6]: 1.6
- n(−80 mV), Hill coefficient ([2]; cGMP): 2.1 ± 0.3
- I(−80 mV)/I(+80 mV) ([2]; cGMP-gated current): 0.55 ± 0.10
- EC50 ([2]; read-out: K 1/2, cGMP, +80 mV): 5.6 ± 1.8 µM
- EC50 ([2]; read-out: K 1/2, cGMP, −80 mV): 7.6 ± 4 µM
- EC50 [2, 5]: 6.6 µM
- n cG [2, 6]: 2.3
